The test system of this data set is MS2 coat protein. In words: apparent Kd, MS2 coat protein; higher = weaker binding; RNA-MaP array; FMN 200 µM where present. The method in brief: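 Stalled E. coli RNA polymerase transcribed the designs on Illumina sequencing-chip clusters. SNAP-549-labelled MS2 coat protein was titrated from 0.7 or 1.5 nM, doubling to 3 µM, without and then with constant ligand, in 100 mM Tris-HCl pH 7.5, 80 mM KCl, 4 mM MgCl2, BSA, DTT, yeast tRNA and Tween-20. Per-cluster binding curves were fitted to green signal normalised to red-channel RNA signal and control-cluster median Fmax. The apparent Kd is the median of the filtered fits.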

The mark [1] stands for this setting: designed as: ON switch for flavin mononucleotide, no ligand.
[2] abbreviates: ligand present: flavin mononucleotide, designed as: ON switch for flavin mononucleotide.
The mark [3] stands for this setting: designed as: OFF switch for flavin mononucleotide, no ligand.
Setting [4] is: ligand present: flavin mononucleotide, designed as: OFF switch for flavin mononucleotide.

Take “AGUGUCAUCGAGAAGGCCUCAACAUGAGGAUCACCCAUGUUGCAAAAUGGGAGGAUAUCGCGCGAAAAGCUACGUUUCGUAGCA”: the apparent Kd (as a rule, the concentration giving half-maximal binding under the conditions of the assay) under setting [1] turned out to be 28.9 nM and the “apparent Kd” value under setting [2] is 11.6 nM.

Regarding “CCAAGCUGUGUGAGGAUAUGCUGAACCUUGGUUCAGCAGAAGGCACAUGAGGAUCACCCAUGUGAAAAGCUUGG”, the “apparent Kd” value was 16.2 nM under setting [3] and 56 nM under setting [4].

Consider “ACAAGACAUGAGGAUCACCCAUGUAAAGAAAACGCAGGAUAUGCAAAAAAAUUCAUGGGUGCAGAAGGGCGAAAAA”, for which the “apparent Kd” value was determined as 68.1 nM under setting [1] and 322 nM under setting [2].

On to “GUCCGGCGUGUAGGAUAUGGAUCCGAUUAGGAUCCAGAAGGACAUGAGGAUCACCCAUGUACAUGUAAACAGUCAUCACCGGAG”, for which the “apparent Kd” value by setting is: under setting [3], 9.11 nM; under setting [4], 58.9 nM.

On to “GAAUUAUUACAGAAGGUGUUUUACAUGAGGAUCACCCAUGUUUUAUUGUUUAAAUUUGAUAUUUACAAGGAUAUGUACUAAUCU”, for which the “apparent Kd” value runs as follows: under setting [1], 32.1 nM; under setting [2], 24.3 nM.

For the sequence “GCGAUUUUGUAGAAGGUACGUGAUUAGUCAAAGUAAGGAUAUACUGACAUGAGGAUCACCCAUGUAUUAAUAGUUAACAGUCGC”, the “apparent Kd” value is 94.6 nM under setting [1] and 23.1 nM under setting [2].

Turning to “GGAGCACACAUUCACAUGAGGAUCACCCAUGUCAAAAGACAUGAGGAUAUGGAUCCGAAAAGGAUCCAGAAGGCAUGGUGCUCC”, the “apparent Kd” value was 483 nM under setting [1] and 25.5 nM under setting [2].

For the sequence “UUAAUUAACAAGAAGGCAUACAUGAGGAUCACCCAUGUUCUACAUGGAUAAUGAGGAUAUUGCUAAUACAUGAGGAUCACCCAU”, the “apparent Kd” value was determined as 53.6 nM under setting [3] and 50.8 nM under setting [4].

With “UUCAUGUUAGGAUAUUCCGCCACAGAGAAAGUCUGUGGAAUGAAGAAGGGACAUGAGGAUCACCCAUGUUCCAA”, the “apparent Kd” value is, setting by setting: under setting [3], 15.1 nM; under setting [4], 15.9 nM.

For “GUGCAUACGUGAGGAUAUGUAUUAGCUCGUGGUACAGAAGGCAUGUCUGAUGACAUGAGGAUCACCCAUGUUGGCACAGUGCGC”, the “apparent Kd” value is, setting by setting: under setting [1], 48.2 nM; under setting [2], 27.6 nM.

For “GUAGCAUACCGAGGAUAUUCAUACAGGAAACUGACAUGAGGAUCACCCAUGUGGCGAAAGCCUUGGGAGAAGGCGGAAUGCUAC”, the “apparent Kd” value is 637 nM under setting [1] and 28.4 nM under setting [2].

“CCUAAGGAGACAGGAUAUAGCGUGGUGGCCGGGCUCCAACGGCGAGCGGCGCUAGAAGGGUCACUACAUGAGGAUCACCCAUGU”: the “apparent Kd” value is, setting by setting: under setting [1], 10.2 nM; under setting [2], 10.9 nM.

For “UAGUAUCAACGAGGAUAUAAUAUGUUCAAUUUUUUAUAUUGUUUACAUGAGGAUCACCCAUGUUAUUAGAAGGCGUAUGGGAUU”, the “apparent Kd” value by setting is: under setting [1], 61.8 nM; under setting [2], 47.7 nM.

On to “GGAUAGGACAGAGGAUAUACGUGCUAGAGAUACUAGCAAAAUUUCUUCACAUGAGGAUCACCCAUGUAGAAGGCUGUCCUAUCG”, for which the “apparent Kd” value reads like this: under setting [3], 4.55 nM; under setting [4], 5.6 nM.

On to “GCUGCUAUCGCAGGAUAUUACAUGGGAAAUAAGACAUGAGGAUCACCCAUGUUAAAUAUCGUAAAUAAGAAGGGCGAUAGCAGC”, for which the “apparent Kd” value reads like this: under setting [1], 270 nM; under setting [2], 475 nM.

“GCAGGUUAAGUCAGGAUAUACCUAUGGAUACAUAGGUAGAAGGGACAUGAGGAUCACCCAUGUUCCUCACCUGC”: the “apparent Kd” value came out at 15.6 nM under setting [3] and 34.3 nM under setting [4].

Regarding “CCAUGGCAUGUAGGAUAUGUCUGACAAAGUCAGACAGAAGGACAUGAGGAUCACCCAUGUAAAAGAAAACCAACAUAGCCAUGG”, the “apparent Kd” value under setting [3] was determined as 6.23 nM and the “apparent Kd” value under setting [4] is 5.88 nM.

With “UUUCCGCGAGGAUAUGCGGGCUGUGCUUUUCAUUUCUUACCACAUGAGGAUCACCCAUGUAGAAGGUGCUUCUU”, the “apparent Kd” value is, setting by setting: under setting [3], 154 nM; under setting [4], 136 nM.

As for “CUCAUGUAAGGAUAUCAGUAGUAAAAAAAUAAAAUUACUACUGAGAAGGUACAUGAGGAUCACCCAUGUAUCUU”, the “apparent Kd” value under setting [3] turned out to be 84.8 nM and the “apparent Kd” value under setting [4] is 72.5 nM.

Regarding “AAUAAGGGAGGAUAUGCGGAACGGUUUGUUCUCAGUGAGGCACAUGAGGAUCACCCAUGUAGAAGGCCCGGCAA”, the “apparent Kd” value by setting is: under setting [3], 13.8 nM; under setting [4], 93.1 nM.

Consider “GUUCUGUUAGGAUAUUGGAAAUCCGUAGCUGUGGCGCGCUUCAAGAAGGAACAUGAGGAUCACCCAUGUGAAAU”, for which the “apparent Kd” value by setting is: under setting [3], 25 nM; under setting [4], 25.4 nM.

For the sequence “UAUGAUUGAGGAUAUUGUACUGCUGACAUGAGGAUCACCCAUGUAUGCUAACUCGGCCGUCGAGAAGGCAAUUAUG”, the “apparent Kd” value was found to be 141 nM under setting [3] and 51 nM under setting [4].

As to “UCAGGCUUCGAGAAGGACAUGAAUCGUAGCAUUGCUACGAUCAUAGAUACAUGAGGAUCACCCAUGUAGGAUAUCGGAGUCUGC”, the “apparent Kd” value reads like this: under setting [3], 5.8 nM; under setting [4], 5.87 nM.

Consider “UGGUACAUGGGAGGAUAUGGGUUGAUAACAUGAGGAUCACCCAUGUUAAAUAAGCCGAGAGGCUACUAGAAGGCUCAUGUACCU”, for which the “apparent Kd” value is 327 nM under setting [1] and 10.4 nM under setting [2].

Values taken from the EternaBench riboswitch data.
